INS-1E GSIS act: GLuc luminescence reporter in INS-1E cells, primary screen for activators of glucose-dependent secretion of insulin; INS-1E GLuc reporter insulin secretion, 2-3 h; hit rate 0.61% among 370,000; activation, % at 16.6 µM; AID 743287, 2014;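 active = lowest replicate activation of at least 40%, so every replicate reaches that level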;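 note: 0% = median of neutral control wells and 100% = median of IBMX positive control wells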
miR122 inh: miR-122 Renilla sensor signal increase in Huh7, primary screen, miR-122 inhibitor project, cell-based, single point, plate reader; Huh7 miR-122 Renilla luciferase sensor, 48 h; neutral wells = 0, positive control = 100; activation (reporter increase), % at 12.5 µM; hit rate 0.3% among 340,000; AID 602342, 2012;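 active = mean replicate activation score at least 90 and every replicate individually at or above 90; inconclusive = only one of the two criteria met; inactive = neither criterion met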;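 note: higher luciferase means less miR-122 activity so hits act as miR-122 inhibitors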
ERAP1 inh: human ERAP1 aminopeptidase inhibitors, primary screen, biochemical, single point, plate reader; recombinant ERAP1, Leu-AMC fluorescence, 60 min; Endoplasmic reticulum aminopeptidase 1 (Homo sapiens), Q9NZ08; hit rate 0.15% among 340,000; inhibition, % at 10.7 µM;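 active = mean replicate inhibition of at least 30%, or all replicates individually reaching that 30% level; inactive = mean below 30% and not every replicate reaching it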;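 note: 0% = neutral control wells and 100% = L-leucinethiol positive control wells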
Target sequence (Q9NZ08 whole entry, looked up): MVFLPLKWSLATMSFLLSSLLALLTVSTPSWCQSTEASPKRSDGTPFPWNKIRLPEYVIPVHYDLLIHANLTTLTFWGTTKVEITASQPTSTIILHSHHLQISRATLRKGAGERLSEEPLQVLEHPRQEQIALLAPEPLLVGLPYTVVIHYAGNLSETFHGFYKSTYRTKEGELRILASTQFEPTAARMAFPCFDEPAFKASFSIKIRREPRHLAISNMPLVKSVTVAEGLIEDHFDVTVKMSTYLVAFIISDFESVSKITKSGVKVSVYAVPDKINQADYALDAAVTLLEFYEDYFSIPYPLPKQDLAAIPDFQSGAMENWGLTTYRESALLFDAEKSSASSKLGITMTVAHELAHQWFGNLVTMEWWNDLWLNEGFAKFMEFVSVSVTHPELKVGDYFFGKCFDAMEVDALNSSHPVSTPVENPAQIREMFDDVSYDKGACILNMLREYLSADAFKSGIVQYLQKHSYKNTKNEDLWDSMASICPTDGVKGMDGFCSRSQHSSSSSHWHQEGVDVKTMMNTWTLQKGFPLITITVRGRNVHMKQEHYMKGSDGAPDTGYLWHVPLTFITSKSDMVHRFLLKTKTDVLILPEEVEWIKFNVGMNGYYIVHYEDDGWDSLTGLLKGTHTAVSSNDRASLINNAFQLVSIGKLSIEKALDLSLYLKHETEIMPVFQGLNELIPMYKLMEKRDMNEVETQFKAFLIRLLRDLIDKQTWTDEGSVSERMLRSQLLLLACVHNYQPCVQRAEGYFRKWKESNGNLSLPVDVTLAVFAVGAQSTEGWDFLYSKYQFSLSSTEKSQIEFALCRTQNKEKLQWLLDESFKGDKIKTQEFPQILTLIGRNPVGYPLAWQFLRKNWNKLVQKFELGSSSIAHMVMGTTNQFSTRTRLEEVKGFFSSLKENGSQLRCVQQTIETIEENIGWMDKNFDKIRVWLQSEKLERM
DENV2 CPE: inhibitors of DENV2 cytopathic effect, primary screen, cell-based, plate reader, single concentration; AID 651640, 2012; CPE inhibition, % at 9.99 µM; DENV2-infected cells, cytopathic effect rescue; hit rate 1.7% among 350,000; in the data active = CPE inhibition above about 20%, passing the limit was not always enough; inconclusive = no clear call, values can overlap the other calls; tested in BHK-21 cells;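 note: 0% = median of neutral control wells and 100% = median of positive control wells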
E-selectin induc: E-selectin induction in HUVECs, primary screen, imaging, HUVEC, immunofluorescence imaging, single point | activation, % at 7.58 µM | hit rate 0.37% among 260,000 | normalized: neutral wells 0, TNF-alpha wells 100;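 active = mean E-selectin-positive cell signal at least 10% of the positive control, reached in at least 60% of replicates, without over 20% cell loss; inconclusive = no rule given, readout overlaps actives, possibly toxicity-flagged; inactive = the rest, including those meeting only one limit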
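Read-out: % PE-positive cells | Test system: HUVEC | Doses: One compound dose added by pin transfer | Buffer or medium: EGM-2 over gelatin coat | Signal: Immunofluorescence imaging | Benchmarks: TNF-alpha, DMSO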
CFTR F508del cor: F508del CFTR correction, initial screen, CFBE line, single point | CFBE cells, YFP halide quenching; stimulated with forskolin plus potentiator P3; % fluorescence drop versus neutral controls | activity (quench increase), % at 7.58 µM | hit rate 0.36% among 350,000 | AID 720511, 2013;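 active = mean added fluorescence quench of at least 8% versus neutral control, with both replicates also reaching 8%; inconclusive = only one of the mean or replicate conditions met; inactive = mean below 8% and not both replicates reaching 8%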;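 note: cells transiently co-express mutant CFTR-F508del with the halide-sensitive YFP; corrector assay measuring rescue of mutant channel to the surface after 24 h compound exposure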
Numbers without * were called inactive; u = inconclusive; x = no result given; ! = not confirmed by another sample; [ ] = another dose, or the depositor's remark. Sampled rows, rich in hits. Any-hit rate of the full collection: about 2.6%.

SMILES	INS-1E GSIS act	miR122 inh	ERAP1 inh	DENV2 CPE	E-selectin induc	CFTR F508del cor
CC[C@H]1C/C=C\C[C@H](c2ccc(F)cc2)NC(=O)CCC(=O)N1	25	x	x	x	x	x
Cc1noc(C)c1S(=O)(=O)Nc1ccc2c(c1)CC(=O)N([C@@H](C)CO)C[C@@H](C)[C@@H](CN(C)Cc1ccc(C(=O)Nc3ccccc3N)cc1)O2	-13	x	0	-1	x	3
CC(=O)N(C)C[C@@H]1Oc2ncc(-c3ccc(F)cc3)cc2C(=O)N([C@H](C)CO)C[C@H]1C	35	-4[16.7 µM]	1	59*	0	2
NC1=NC[C@H](Cc2ccc(O)cc2)N1CCCCC1CCCCC1	x	x	1	-12	x	0
C[C@H](CO)N1C[C@H](C)[C@@H](CN(C)C(=O)c2cnccn2)Oc2cc(Br)ccc2S1(=O)=O	6	-4[16.7 µM]	2	2	0	2
Cc1ccc(S(=O)(=O)N(C)C[C@H]2Oc3ccc(NC(=O)Nc4ccc(C(F)(F)F)cc4)cc3C(=O)N([C@H](C)CO)C[C@@H]2C)cc1	-4	-14[16.7 µM]	-5	37*	1	-1
C[C@@H]1CN([C@@H](C)CO)C(=O)Cc2cc(N(C)C)ccc2O[C@@H]1CN(C)C(=O)Nc1ccc(F)cc1	8	3[16.7 µM]	0	3	-4	1
COc1ccc(S(=O)(=O)N(C)C[C@H]2OCCCC[C@H](C)Oc3ccc(NS(=O)(=O)c4ccc(C)cc4)cc3C(=O)N([C@H](C)CO)C[C@@H]2C)cc1	-51	2[16.7 µM]	2	-6	0	5
CC1CCC(NC(=O)C2COc3ccccc3O2)CC1 (stereo unspecified)	57*	x	4	u	0	-2
O=C(NCc1nc2ccccc2[nH]1)C1=C[C@H](C2CCCCC2)C[C@H](OCc2ccc(CO)cc2)O1	x	-9	-4	21*!	0	-4
C[n+]1c2cc(N)ccc2cc2ccc(N)cc21	-18	1	2	-1	0	62*
N#C[C@@H]1[C@H](c2ccccc2)[C@@H](CO)N1C(=O)Nc1cccc(F)c1	0	x	0	1	0	-1
COC(=O)c1ccc2nc(-c3ccc(C#N)cc3)c(Cc3cccc(F)c3)n2c1	-6	-1	x	41*	0	5
CNC(=O)C[C@H]1CC[C@H]2[C@@H](COC[C@@H](O)CN2Cc2ccncc2)O1	5	-1[16.7 µM]	2	-11	0	1
O=C(CC1CC1)N1CC[C@@H]2[C@H]1c1cc(-c3cccc(F)c3)ccc1N[C@@H]2CO	-12	-2[16.7 µM]	1	u	1	2
C[C@H](CO)N1C[C@H](C)[C@H](CN(C)S(=O)(=O)c2ccc(Cl)cc2)OCCCC[C@H](C)Oc2ccc(NC(=O)c3ccccc3)cc2C1=O	11	-14[16.7 µM]	1	21*	-1	-1
OCC[C@@H]1C[C@H](O)[C@@H](O)[C@@]2(Cc3ccccc3CCO2)O1	1	1	-2	u	0	3
COc1ccccc1C#Cc1ccc2c(c1)O[C@@H](CN(C)Cc1cccnc1)[C@H](C)CN([C@@H](C)CO)S2(=O)=O	4	-18[16.7 µM]	-2	2	1	9.5*
C[C@H](CO)N1C[C@H](C)[C@@H](CN(C)Cc2ccc(Cl)c(Cl)c2)OCCCC[C@H](C)Oc2ccc(N(C)C)cc2C1=O	-6	x	-2	30*	1	0
COc1ccc2c3c(n(C)c2c1)[C@@H](CO)N(C(=O)CN1CCOCC1)CC31CN(C)C1	8	x	x	-3	1	0
COc1ccc(CC(=O)OCN2C(=O)c3ccccc3C2=O)cc1	-1	-4	x	x	x	x
O=C(Nc1ccccc1)C1=C[C@H](C2CCCCC2)C[C@H](OCc2ccc(CO)cc2)O1	-23	7	1	-1	0	5
COCC#Cc1ccc([C@H]2[C@@H](CO)N3CCCCN(Cc4cccnc4)C[C@@H]23)cc1	6	1[16.7 µM]	-2	57*	0	-1
O=C(NC[C@@H]1CC[C@@H]2[C@@H](CN2C(=O)CN2CCOCC2)O1)NC1CCCCC1	x	x	-3	10	x	0
CSc1ncccc1C(=O)OCc1ccccc1	47*	-5	x	x	x	x
SMILES	INS-1E GSIS act	miR122 inh	ERAP1 inh	DENV2 CPE	E-selectin induc	CFTR F508del cor
C[C@@H]1CN([C@H](C)CO)C(=O)Cc2cc(NC(=O)Nc3cccc4ccccc34)ccc2O[C@@H]1CN(C)Cc1ccccc1	-19	4[16.7 µM]	1	3	0	2
COc1ccc(OC)c(/C=N/NC(=O)c2cc[n+](CC(=O)c3ccccc3)cc2)c1	16	0	37*	0	x	-3
COc1cccc(-c2ccc(C3[C@@H]4CN(C(=O)C5CCCCC5)C[C@H]3N4)cc2)c1 (stereo partly specified)	-12	x	2	-1	0	-4
CCCNC(=O)N1CC2(CN(CC3CCOCC3)C2)c2c(n(C)c3cc(OC)ccc23)[C@H]1CO	19	x	1	u	0	3
COc1ccc(C2N(c3ccccc3)C(=O)C2(F)F)cc1OC (stereo unspecified)	44*	-7	3	-1	1	-2
COc1ccc([Si](C)(C)[C@@H]2[C@@H](CC(=O)N3Cc4ccccc4C[C@H]3CO)O[C@]3(C(=O)N(C)c4c(Br)cc(C)cc43)[C@H]2C)cc1	x	x	0	21*	x	0
CCCNC(=O)N(C)C[C@H]1Oc2ncc(C3=CCCC3)cc2C(=O)N([C@H](C)CO)C[C@H]1C	-1	15[16.7 µM]	-4	2	0	0
C[C@@H]1CN([C@H](C)CO)C(=O)c2cccc(NC(=O)Nc3cccc4ccccc34)c2O[C@@H]1CN(C)S(=O)(=O)c1cccs1	0	3[16.7 µM]	-1	5	0	-4
O=C1CCC(C(=O)OCC(=O)Nc2ccc(SC(F)F)cc2)=NN1	-3	-1	-1	29*	x	-4
COC(=O)C1=C(C)N(Cc2ccc(Br)cc2)C(=S)NC1c1cccc(F)c1 (stereo unspecified)	-27	x	1	26*	0	-1
C[C@@H]1CCCCO[C@@H](CN(C)C(=O)c2ccncc2)[C@@H](C)CN([C@@H](C)CO)C(=O)c2cc(NC(=O)c3ccccc3)ccc2O1	4	x	x	x	0	x
Cc1cc(C)c2c(N)c(C(=O)c3ccccc3)oc2n1	x	2	x	x	x	x
